Experimental findings from ChEMBL document CHEMBL1287656, “New octahydroquinazoline derivatives: synthesis and hypotensive activity” (Eur J Med Chem, 2010) are described below.

Active and inactive are the calls of the source. The calls are words filed in the database; no cut-off is given here.

The test system of data set [1] is Rattus norvegicus. Nature of the data set: Hypotensive activity in anaesthetized albino rat assessed as change in diastolic arterial blood pressure at 5 mg/kg, ip after 30 mins relative to control. To be noted: route intraperitoneal.
Data set [2] relates to Rattus norvegicus. Nature of the data set: Toxicity in anaesthetized albino rat assessed as change in heart rate at 5 mg/kg, ip after 5 mins relative to control. The settings on record: in vivo. Set-up: dose 5 mg/kg, route intraperitoneal. In kind it is organism-based. The method, boiled down: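 Urethane-anaesthetised (1.75–2.0 g/Kg i.p.) male albino rats, 6 per group, received 5 mg/Kg i.p. in tween 80/distilled water (1:3); solvent-treated controls. Heart rate was taken from a lead II ECG at 5 min after injection (also 15, 30, 60 min). Analysed by ANOVA or unpaired t test.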

Data set [3] concerns Rattus norvegicus. Nature of the data set: Hypotensive activity in anaesthetized albino rat assessed as change in diastolic arterial blood pressure at 60 mg/kg, ip after 5 mins relative to control. In kind it is functional. To be noted: route intraperitoneal.
For data set [4], the system named is Rattus norvegicus. Nature of the data set: Hypotensive activity in anaesthetized albino rat assessed as reduction of adrenaline-induced increase in systolic arterial blood pressure at 3 ug/kg, iv administered 30 mins before adrenaline challenge measured after 1 hr relative to control. In kind it is functional. Set-up: scale not given: the % may be the effect or the level left. The essentials:
(§1)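 Anaesthetised male albino rats (urethane 1.75–2.0 g/Kg i.p.; n=6 per group). Adrenaline (3/Kg i.v.) pressor response was recorded alone, 30 min before i.p. injection of the test agent (5 mg/Kg in tween 80/water). The adrenaline challenge was repeated 30 min and 1 h after dosing. Systolic and diastolic pressure were recorded via a cannulated artery and transducer.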

In data set [5] the test system is Rattus norvegicus. Nature of the data set: Hypotensive activity in anaesthetized albino rat assessed as change in systolic arterial blood pressure at 5 mg/kg, ip after 60 mins relative to control. The settings on record: route intraperitoneal.
Data set [6] concerns Rattus norvegicus. Nature of the data set: Toxicity in anaesthetized albino rat assessed as change in heart rate at 60 mg/kg, ip after 5 mins relative to control. In kind it is organism-based. To be noted: in vivo. Set-up: dose 60 mg/kg, route intraperitoneal.
Data set [7] has as its system Rattus norvegicus. Nature of the data set: Toxicity in anaesthetized albino rat assessed as change in heart rate at 15 mg/kg, ip after 5 mins relative to control. In kind it is organism-based. Set-up: dose 15 mg/kg, route intraperitoneal. The settings on record: in vivo.
In data set [8] the test system is Rattus norvegicus. Nature of the data set: Hypotensive activity in anaesthetized albino rat assessed as change in diastolic arterial blood pressure at 5 mg/kg, ip after 15 mins relative to control. To be noted: route intraperitoneal.
Data set [9] deals with Rattus norvegicus. Nature of the data set: Hypotensive activity in anaesthetized albino rat assessed as reduction of adrenaline-induced increase in diastolic arterial blood pressure at 3 ug/kg, iv administered 30 mins before adrenaline challenge measured after 30 mins relative to control. In kind it is functional. Also noted: scale not given: the % may be the effect or the level left. The essentials: as §1

Data set [10] deals with Rattus norvegicus. Nature of the data set: Hypotensive activity in anaesthetized albino rat assessed as change in systolic arterial blood pressure at 5 mg/kg, ip after 5 mins relative to control. In kind it is functional. The settings on record: route intraperitoneal. The essentials:
(§2)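 Male adult albino rats (groups of 6) anaesthetised with urethane 1.75–2.0 g/Kg i.p. Test agent given i.p. at 5 mg/Kg, dissolved in tween 80 and diluted 1:3 with distilled water. A solvent-treated group served as control. Arterial pressure was recorded via a cannula and pressure transducer on a chart oscillograph at 5, 15, 30 and 60 min. Statistics by one-way ANOVA or unpaired t test.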

Data set [11] relates to Rattus norvegicus. Nature of the data set: Hypotensive activity in anaesthetized albino rat assessed as reduction of adrenaline-induced increase in systolic arterial blood pressure at […], iv administered 30 mins before adrenaline challenge measured after 30 mins relative to control. In kind it is functional. Set-up: scale not given: the % may be the effect or the level left. The essentials:
as §1

The subject of data set [12] is Rattus norvegicus. Nature of the data set: Toxicity in anaesthetized albino rat assessed as change in heart rate at 30 mg/kg, ip after 5 mins relative to control. In kind it is organism-based. Set-up: dose 30 mg/kg, route intraperitoneal. The settings on record: in vivo.
Data set [13] concerns Rattus norvegicus. Nature of the data set: Hypotensive activity in anaesthetized albino rat assessed as change in systolic arterial blood pressure at 5 mg/kg, ip after 15 mins relative to control. The settings on record: route intraperitoneal.
In data set [14] the test system is Rattus norvegicus. Nature of the data set: Hypotensive activity in anaesthetized albino rat assessed as reduction of adrenaline-induced increase in diastolic arterial blood pressure at 3 ug/kg, iv administered 30 mins before adrenaline challenge measured after 1 hr relative to control. In kind it is functional. Set-up: scale not given: the % may be the effect or the level left. The method, boiled down: as §1

Data set [15] concerns Rattus norvegicus. Nature of the data set: Hypotensive activity in anaesthetized albino rat assessed as change in diastolic arterial blood pressure at 5 mg/kg, ip after 5 mins relative to control. To be noted: route intraperitoneal. In kind it is functional. The essentials: as §2
For data set [16], the system named is Rattus norvegicus. Nature of the data set: Hypotensive activity in anaesthetized albino rat assessed as change in systolic arterial blood pressure at 15 mg/kg, ip. In kind it is functional, organism-based. Also noted: dose 15 mg/kg. The settings on record: TDE = time-dependent effect.
Data set [17] deals with Rattus norvegicus. Nature of the data set: Hypotensive activity in anaesthetized albino rat assessed as change in diastolic arterial blood pressure at 5 mg/kg, ip. The settings on record: TDE = time-dependent effect.
Data set [18] relates to Rattus norvegicus. Nature of the data set: Hypotensive activity in anaesthetized albino rat assessed as change in diastolic arterial blood pressure at 5 mg/kg, ip up to 60 mins. In kind it is functional, organism-based. Set-up: dose 5 mg/kg. The essentials:
as §2

The subject of data set [19] is Rattus norvegicus. Nature of the data set: Hypotensive activity in anaesthetized albino rat assessed as change in systolic arterial blood pressure at 5 mg/kg, ip up to 60 mins. In kind it is functional, organism-based. Also noted: dose 5 mg/kg. The method, boiled down:
as §2

For `CC1(C)CC(=O)C2=C(C1)N(c1ccc(Cl)cc1)CN(c1ccc(OCC(=O)N/N=C/c3ccccc3)cc1)C2`, the Activity is given as -15% in data set [1]; 0% in data set [2]; -20% in data set [3]; -7% in [4]; -13% in [5]; 0% in data set [6]. The Activity is on record as -4% in data set [7]; -10% in data set [8]; -6% in data set [9]; -19% in data set [10]; -7% in [11]; 0% in data set [12]. Also, the values for the Activity in data set [13], in data set [14] and in data set [15] were -13%, -7% and -10%, respectively.
Regarding `Cc1ccc(N2CC3=C(CC(C)(C)CC3=O)N(c3ccc(Cl)cc3)C2)cc1`, the Activity was -6.25% in [1]; 0% in [2]; -18.7% in data set [3]; 0% in data set [4]; -6% in data set [5]; 0% in data set [6]. For the same molecule, the Activity in data set [7] is 0%; in data set [16], “tde”; in [17] it was “tde”; in data set [8] it was 0%; in data set [9] it was -8%; in data set [10], 0%. Also, the Activity in [11] is -11%; in [12] it was 0%; in data set [13] it was 0%; in data set [14], 0%; in [15], 0%.
As for `CC1(C)CC(=O)C2=C(C1)N(c1ccc(Cl)cc1)CN(c1ccc(O)cc1)C2`, the Activity in [1] is 0%; in data set [2], 0%; in data set [3] it was -5%; in [4], 17%; in data set [5] it was -3%; in data set [7], 0%. Moreover, the Activity is given as 0% in data set [8]; 10% in data set [9]; 0% in data set [10]; 17% in [11]; 0% in data set [12]; 0% in [13]. Moreover, the figures for the Activity in data set [14] and in data set [15] were 16% and 0%, respectively.
On to `CC1(C)CC(=O)C2=C(C1)N(c1ccc(Cl)cc1)CN(c1ccc(OCC(=O)N/N=C/c3cccc([N+](=O)[O-])c3)cc1)C2`, for which the result in data set [18] and in [19] was inactive.
As for `CC1(C)CC(=O)C2=C(C1)N(c1ccc(Cl)cc1)CN(c1ccc(OCC(=O)N/N=C/c3cccc(Br)c3)cc1)C2`, the result in data set [18] and in data set [19] was inactive.
For `CC1(C)CC(=O)C2=C(C1)N(c1ccc(Cl)cc1)CN(c1ccc(OCC(=O)N/N=C/c3ccc([N+](=O)[O-])cc3)cc1)C2`, the Activity is -31.25% in [1]; 0% in data set [2]; -31.25% in data set [3]; -5% in [4]; -26.5% in data set [5]; -6.2% in data set [6]. Also, the Activity is -2.1% in [7]; -25% in data set [8]; -9% in data set [9]; -13% in [10]; -10% in data set [11]; -2.1% in data set [12]. Besides, the Activity in data set [13] is listed as -17%; in [14], -9%; in [15], -12.5%.
For the molecule `CC1(C)CC(=O)C2=C(C1)N(c1ccc(Cl)cc1)CN(c1ccc(OCC(=O)N/N=C/c3ccccc3Cl)cc1)C2`, the result in data set [18] and in [19] was inactive.
Turning to `CC1(C)CC(=O)C2=C(C1)N(c1ccc(Cl)cc1)CN(c1ccc(OCC(=O)N/N=C/c3ccc(Br)cc3)cc1)C2`, the outcome in data set [18] and in [19] was inactive.
`Cc1ccc(/C=N/NC(=O)COc2ccc(N3CC4=C(CC(C)(C)CC4=O)N(c4ccc(Cl)cc4)C3)cc2)cc1`: the Activity in data set [1] is reported as -29.16%; in data set [2], -2%; in data set [3], -37.5%; in [4], -22%; in data set [5], -39.3%; in data set [6], -6.3%. The Activity in data set [7] is on record as -5%; in [8], -25%; in [9], -19%; in data set [10], -17.8%; in [11] it was -11%; in data set [12], -6.3%. Besides, the figures for the Activity in [13], in [14] and in data set [15] were -21.4%, -28.5% and -25%, respectively.
Regarding `COc1cc2nc(N3CCN(C(=O)c4ccco4)CC3)nc(N)c2cc1OC` [PRAZOSIN], the Activity is -27.7% in data set [1]; 30% in data set [2]; -38.8% in data set [3]; 0% in [4]; -33.3% in data set [5]; -5.1% in [6]. Further, the Activity in [7] is reported as 26%; in data set [8], -22.22%; in data set [9] it was -8%; in [10] it was -20.8%; in data set [11], -11%; in data set [12] it was 16%. Besides, the Activity is -29.2% in data set [13], 0% in [14] and -22.22% in [15].
As to `CC1(C)CC(=O)C2=C(C1)N(c1ccc(Cl)cc1)CN(c1ccc(F)cc1)C2`, the outcome in data set [18] and in data set [19] was inactive.
`CC1(C)CC(=O)C2=C(C1)N(c1ccc(Cl)cc1)CN(c1ccc(OCC(=O)N/N=C/c3ccc(Cl)cc3)cc1)C2`: the result in data set [18] and in data set [19] was inactive.
Consider `CCOC(=O)COc1ccc(N2CC3=C(CC(C)(C)CC3=O)N(c3ccc(Cl)cc3)C2)cc1`, for which the result in data set [18] and in data set [19] was inactive.
For `COc1ccc(/C=N/NC(=O)COc2ccc(N3CC4=C(CC(C)(C)CC4=O)N(c4ccc(Cl)cc4)C3)cc2)cc1`, the outcome in [18] and in data set [19] was inactive.
Regarding `CC1(C)CC(=O)C2=C(C1)N(c1ccc(Cl)cc1)CN(c1ccc(OCC(=O)N/N=C/c3ccc(Cl)cc3Cl)cc1)C2`, the result in [18] and in [19] was inactive.
Turning to `COc1cccc(/C=N/NC(=O)COc2ccc(N3CC4=C(CC(C)(C)CC4=O)N(c4ccc(Cl)cc4)C3)cc2)c1`, the outcome in data set [18] and in [19] was inactive.
Regarding `CC1(C)CC(=O)C2=C(C1)N(c1ccc(Cl)cc1)CN(c1ccc(Br)cc1)C2`, the result in [18] and in [19] was inactive.
For `CC1(C)CC(=O)C2=C(C1)N(c1ccc(Cl)cc1)CN(c1ccc(OCC(=O)NN)cc1)C2`, the result in data set [18] and in [19] was inactive.
`CC1(C)CC(=O)C2=C(C1)N(c1ccc(Cl)cc1)CN(c1ccccc1F)C2`: the result in data set [18] and in data set [19] was inactive.
For the molecule `CC1(C)CC(=O)C2=C(C1)N(c1ccc(Cl)cc1)CN(c1ccc(Cl)cc1)C2`, the Activity worked out at 28% in data set [1]; 0% in [2]; 28% in [3]; 32.4% in data set [5]; 6% in [6]; 0% in data set [7]. In addition, the Activity result is “tde” in data set [16]; “tde” in data set [17]; 25% in data set [8]; 17.8% in data set [10]; 6% in data set [12]; 23% in [13]. Moreover, in [15], the Activity is listed as 18.2%.
